Results from ChEMBL document CHEMBL5331128, “Alicyclic Ring Size Variation of 4-Phenyl-2-naphthoic Acid Derivatives as P2Y14 Receptor Antagonists” (J Med Chem, 2023).
Converted amounts (≈) assume the structure as drawn. The source made the active and inactive calls.

How the values were obtained:
[1] = Stability in simulated gastric fluid assessed as parent compound remaining after 120 mins; assay type: ADME; conditions: simulated gi fluid, 2 h
How it was run: (§1)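 Incubation in simulated gastric or intestinal fluid; percent parent remaining read at 120 min.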

[2] = Solubility of compound in pH 7.4 incubated for 20 hrs by pION method; assay type: physicochemical; conditions: buffer, pH 7.4, 20 h
How it was run: (§2)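 pION method: 5 mM DMSO stocks diluted 1:100 into pION buffer at pH 4.0 or 7.4, incubated 20 h. Undissolved material removed by centrifugation at 14,000 rpm for 20 min, then supernatant mixed 1:1 with n-propanol. […] Mean ± SD reported.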

[3] = Stability in simulated intestinal fluid assessed as parent compound remaining after 120 mins; assay type: ADME; conditions: simulated gi fluid, 2 h; how it was run: as §1
Cytochrome P450 1A2 = target: T1, Cytochrome P450 1A2 (Homo sapiens, UniProt P05177); experiment: Inhibition of CYP1A2 (unknown origin); assay type: ADME
T1 sequence (P05177 whole entry): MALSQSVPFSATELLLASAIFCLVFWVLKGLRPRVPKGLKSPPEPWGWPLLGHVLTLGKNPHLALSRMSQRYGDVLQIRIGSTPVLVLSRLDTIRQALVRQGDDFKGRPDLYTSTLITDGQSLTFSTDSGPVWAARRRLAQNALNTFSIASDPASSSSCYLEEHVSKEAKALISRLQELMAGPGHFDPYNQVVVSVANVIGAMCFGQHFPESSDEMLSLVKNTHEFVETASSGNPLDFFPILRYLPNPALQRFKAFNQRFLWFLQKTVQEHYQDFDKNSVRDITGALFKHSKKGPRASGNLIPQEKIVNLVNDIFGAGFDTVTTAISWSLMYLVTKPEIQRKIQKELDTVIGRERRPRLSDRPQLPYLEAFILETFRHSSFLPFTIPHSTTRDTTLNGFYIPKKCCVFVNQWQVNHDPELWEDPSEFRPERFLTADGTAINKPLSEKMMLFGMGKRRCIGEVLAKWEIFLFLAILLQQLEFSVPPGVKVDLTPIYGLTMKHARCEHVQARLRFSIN

[4] = Cmax in Wistar rat plasma at 1 mg/kg, ip and measured upto 24 hrs; assay type: ADME, organism-based; set-up: time < 24 hrs, dose 1 mg/kg, route ip
[5] = Acute toxicity in Wistar rat assessed as mortality at 0.5 mg/kg, iv and measured upto 24 hrs; assay type: organism-based; conditions: in vivo
How it was run: (§3)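 Male Wistar rats; single dose at 1, 3 or 10 mg/kg i.p., or 0.5 mg/kg i.v. Animals were watched for mortality and morbidity over the experimental period, in the course of a plasma pharmacokinetic study.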

[6] = Protein binding in human plasma assessed as bound fraction; assay type: ADME, cell-free
[7] = Selectivity ratio, ratio of IC50 for displacement of fluorescent tracer 4-(4-(1-(4-(1-(6-(3-carboxylato-4-(3-iminio-3H-xanthen-9-yl)benzamido)hexyl)-4,5-dihydro-1H-pyrrol-3-yl)butyl)piperidin-1-ium-4-yl)phenyl)-7-(4-(trifluoromethyl)phenyl)-2-naphthoate from mouse P2Y14R stably expressed in human HEK293 cells to IC50 for displacement of fluorescent tracer 4-(4-(1-(4-(1-(6-(3-carboxylato-4-(3-iminio-3H-xanthen-9-yl)benzamido)hexyl)-4,5-dihydro-1H-pyrrol-3-yl)butyl)piperidin-1-ium-4-yl)phenyl)-7-(4-(trifluoromethyl)phenyl)-2-naphthoate from human P2Y14R stably expressed in CHO cells; assay type: cell-based
[8] = Protein binding in rat plasma assessed as bound fraction; assay type: ADME, cell-free
[9] = Stability in rat plasma assessed as parent compound remaining at 1 uM and measured at 120 mins by LC-MS/MS analysis; assay type: ADME, cell-free; conditions: 2 h
How it was run: (§4)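 Plasma from human, rat and mouse; percent parent remaining at 120 min.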

[10] = Half life in Wistar rat at 3 mg/kg, ip and measured upto 24 hrs; assay type: ADME, organism-based; conditions: in vivo
[11] = Stability in human plasma assessed as parent compound remaining at 1 uM and measured at 120 mins by LC-MS/MS analysis; assay type: ADME, cell-free; conditions: 2 h; how it was run: as §4
Mus musculus [12] = experiment: Antiallodynic activity in CCI surgery neuropathic pain Hsd:ICR mouse model assessed as reversal of mechano-allodynia by measuring paw withdrawal threshold at 10 micromol/kg,ip and measured at 0.5 hrs by von frey test; assay type: functional, organism-based; conditions: dose 10.0 µmol/kg
How it was run: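 CCI neuropathic pain in adult male Hsd:ICR (CD-1) mice (20–30 g). Single i.p. injection on day 7 after sciatic nerve constriction, at peak pain. Vehicle 10% (Kolliphor HS 15:DMSO 5:95) in saline, 0.2 mL. Paw withdrawal threshold by von Frey filaments on ipsilateral and contralateral hindpaws. Mean ± SD; two-way ANOVA with Dunnett's test versus day 0 and day 7.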

HepG2 = experiment: Cytotoxicity in human HepG2 cells assessed as reduction in cell viability; assay type: toxicity, cell-based
[13] = Stability in mouse plasma assessed as parent compound remaining at 1 uM and measured at 120 mins by LC-MS/MS analysis; assay type: ADME, cell-free; conditions: 2 h; how it was run: as §4
Cytochrome P450 2D6 = Cytochrome P450 2D6 (Homo sapiens, UniProt P10635); experiment: Inhibition of CYP2D6 (unknown origin); assay type: ADME
Mus musculus [14] = experiment: Protection against cardiac ischemia/reperfusion induced C57BL/6J mouse injury model assessed as reduction in infarct area by measuring AAR/TTA ratio at 2 mg/kg, sc prior to 0.5 hrs of myocardial ischemia and 48 h of reperfusion (Rvb= […]); assay type: functional; set-up: scale not given: the % may be the effect or the level left; conditions: time 48.5 hrs
[15] = target: Voltage-gated inwardly rectifying potassium channel KCNH2 (Homo sapiens, UniProt Q12809); experiment: Inhibition of human ERG stably expressed in human HEK293 cells incubated for 2 hrs by TAMRA based fuorescence polarization assay; assay type: toxicity, cell-based
How it was run: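 hERG inhibition measured in a fluorescent dye-binding assay.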

Cytochrome P450 3A4 = Cytochrome P450 3A4 (Homo sapiens, UniProt P08684); experiment: Inhibition of CYP3A4 (unknown origin); assay type: ADME
[16] = Acute toxicity in Wistar rat assessed as morbidity at 1 to 10 mg/kg, ip and measured upto 24 hrs; assay type: organism-based; conditions: in vivo, dose 1-10 mg/kg; how it was run: as §3
[17] = target: 5-hydroxytryptamine receptor 1B (Homo sapiens, UniProt P28222); experiment: Displacement of [3H]-5-CT from human 5-HT1B receptor assessed as inhibition constant by radioligand displacement assay
[18] = Acute toxicity in Wistar rat assessed as mortality at 1 to 10 mg/kg, ip and measured upto 24 hrs; assay type: organism-based; conditions: in vivo, dose 1-10 mg/kg; how it was run: as §3
P2Y purinoceptor 14 = target: T2, P2Y purinoceptor 14 (Homo sapiens, UniProt Q15391); experiment: Displacement of fluorescent tracer 4-(4-(1-(4-(1-(6-(3-carboxylato-4-(3-iminio-3H-xanthen-9-yl)benzamido)hexyl)-4,5-dihydro-1H-pyrrol-3-yl)butyl)piperidin-1-ium-4-yl)phenyl)-7-(4-(trifluoromethyl)phenyl)-2-naphthoate from human P2Y14R stably expressed in CHO cells assessed as inhibition constant by flow cytometry; assay type: cell-based
T2 sequence (Q15391 whole entry): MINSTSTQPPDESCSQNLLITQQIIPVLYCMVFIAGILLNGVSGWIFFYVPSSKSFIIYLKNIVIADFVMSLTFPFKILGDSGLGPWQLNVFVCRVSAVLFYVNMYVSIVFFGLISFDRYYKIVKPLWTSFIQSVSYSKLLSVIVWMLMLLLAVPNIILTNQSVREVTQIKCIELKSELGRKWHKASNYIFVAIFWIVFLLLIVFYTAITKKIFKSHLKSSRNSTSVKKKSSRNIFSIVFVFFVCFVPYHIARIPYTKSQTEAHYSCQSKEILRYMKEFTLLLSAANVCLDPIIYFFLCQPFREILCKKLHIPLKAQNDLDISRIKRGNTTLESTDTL
How it was run: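 Whole-cell competitive binding: CHO cells expressing hP2Y14R (or HEK-293 cells expressing mP2Y14R) incubated with AlexaFluor488-labelled antagonist tracer at 20 nM.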

[19] = Solubility of compound in pH 4.0 incubated for 20 hrs by pION method; assay type: physicochemical; conditions: buffer, pH 4, 20 h; how it was run: as §2

Cytochrome P450 2D6, sequence (P10635 whole entry, the tested form may be a part): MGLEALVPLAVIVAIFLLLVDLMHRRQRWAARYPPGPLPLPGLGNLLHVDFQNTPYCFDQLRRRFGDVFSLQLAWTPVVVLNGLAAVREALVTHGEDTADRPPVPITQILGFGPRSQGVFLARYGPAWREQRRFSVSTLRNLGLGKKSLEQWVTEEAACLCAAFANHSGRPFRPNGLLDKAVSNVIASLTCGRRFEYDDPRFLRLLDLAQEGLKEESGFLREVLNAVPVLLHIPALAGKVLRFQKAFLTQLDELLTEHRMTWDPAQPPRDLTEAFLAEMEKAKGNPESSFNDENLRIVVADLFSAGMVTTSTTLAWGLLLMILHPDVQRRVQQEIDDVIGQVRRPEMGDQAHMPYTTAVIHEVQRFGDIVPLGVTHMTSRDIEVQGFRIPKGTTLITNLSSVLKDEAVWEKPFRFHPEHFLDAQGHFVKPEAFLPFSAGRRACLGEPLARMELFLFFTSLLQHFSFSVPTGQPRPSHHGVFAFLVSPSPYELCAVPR
5-hydroxytryptamine receptor 1B, sequence (P28222 whole entry): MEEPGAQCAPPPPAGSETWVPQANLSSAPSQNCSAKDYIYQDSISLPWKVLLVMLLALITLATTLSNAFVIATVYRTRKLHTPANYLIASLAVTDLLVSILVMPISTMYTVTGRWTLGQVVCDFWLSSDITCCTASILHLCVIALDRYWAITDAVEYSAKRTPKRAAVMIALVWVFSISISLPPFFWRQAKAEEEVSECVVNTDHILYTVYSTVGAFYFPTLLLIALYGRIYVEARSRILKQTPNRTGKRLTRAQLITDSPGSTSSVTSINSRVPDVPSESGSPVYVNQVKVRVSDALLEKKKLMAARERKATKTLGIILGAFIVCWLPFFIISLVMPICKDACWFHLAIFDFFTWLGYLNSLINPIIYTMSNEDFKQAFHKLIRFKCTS
Voltage-gated inwardly rectifying potassium channel KCNH2, sequence (Q12809 whole entry): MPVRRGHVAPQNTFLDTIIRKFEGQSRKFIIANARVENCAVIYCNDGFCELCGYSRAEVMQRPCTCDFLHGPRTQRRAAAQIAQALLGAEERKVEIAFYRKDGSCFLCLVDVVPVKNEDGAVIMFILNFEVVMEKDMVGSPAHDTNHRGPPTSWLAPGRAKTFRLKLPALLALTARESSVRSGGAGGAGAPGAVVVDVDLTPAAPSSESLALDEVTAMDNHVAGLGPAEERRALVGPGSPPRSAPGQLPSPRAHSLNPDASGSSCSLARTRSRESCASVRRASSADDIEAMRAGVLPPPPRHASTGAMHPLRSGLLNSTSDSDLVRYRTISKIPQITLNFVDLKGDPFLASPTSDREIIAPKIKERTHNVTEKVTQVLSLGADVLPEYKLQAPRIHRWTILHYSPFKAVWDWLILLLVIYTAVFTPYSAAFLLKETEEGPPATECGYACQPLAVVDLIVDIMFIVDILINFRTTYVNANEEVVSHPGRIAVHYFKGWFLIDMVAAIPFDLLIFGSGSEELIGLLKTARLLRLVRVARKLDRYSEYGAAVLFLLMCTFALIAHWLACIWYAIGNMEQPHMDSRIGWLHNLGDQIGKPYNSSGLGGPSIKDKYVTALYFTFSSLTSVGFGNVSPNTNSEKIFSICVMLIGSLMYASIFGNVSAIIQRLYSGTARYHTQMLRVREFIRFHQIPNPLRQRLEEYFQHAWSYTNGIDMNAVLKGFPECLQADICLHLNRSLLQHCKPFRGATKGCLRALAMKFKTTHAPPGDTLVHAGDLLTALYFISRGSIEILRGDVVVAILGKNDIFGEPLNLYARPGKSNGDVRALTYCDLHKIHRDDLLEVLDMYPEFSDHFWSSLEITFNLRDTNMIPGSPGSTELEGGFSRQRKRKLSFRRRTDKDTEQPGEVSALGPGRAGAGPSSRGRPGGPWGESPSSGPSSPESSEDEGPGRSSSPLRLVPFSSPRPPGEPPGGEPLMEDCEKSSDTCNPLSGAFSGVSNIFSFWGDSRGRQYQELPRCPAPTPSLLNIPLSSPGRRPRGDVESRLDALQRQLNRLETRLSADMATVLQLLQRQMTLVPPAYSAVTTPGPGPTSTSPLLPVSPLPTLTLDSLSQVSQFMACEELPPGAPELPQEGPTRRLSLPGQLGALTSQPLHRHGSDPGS
Cytochrome P450 3A4, sequence (P08684 whole entry): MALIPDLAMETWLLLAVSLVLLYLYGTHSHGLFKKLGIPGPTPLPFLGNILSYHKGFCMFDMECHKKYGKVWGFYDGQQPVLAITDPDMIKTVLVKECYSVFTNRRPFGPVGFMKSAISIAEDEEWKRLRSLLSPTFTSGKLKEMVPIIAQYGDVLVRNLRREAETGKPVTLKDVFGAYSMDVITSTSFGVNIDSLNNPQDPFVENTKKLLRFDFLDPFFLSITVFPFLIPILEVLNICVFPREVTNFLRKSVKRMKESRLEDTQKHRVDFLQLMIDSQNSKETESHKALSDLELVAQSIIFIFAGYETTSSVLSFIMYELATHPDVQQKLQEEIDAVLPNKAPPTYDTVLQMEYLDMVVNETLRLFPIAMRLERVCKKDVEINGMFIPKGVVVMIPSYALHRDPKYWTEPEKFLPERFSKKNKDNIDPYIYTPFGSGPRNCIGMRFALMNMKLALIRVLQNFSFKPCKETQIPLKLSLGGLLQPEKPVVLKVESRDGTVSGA

Question: What does the source list for `O=C(O)c1cc(-c2ccc([C@]3(O)[C@@H]4CNC[C@H]3C4)cc2)c2ccc(-c3ccc(C(F)(F)F)cc3)cc2c1`?
Answer: Stability [1]: 69.8%; solubility [2]: 1.4 µg/mL (≈ 2.78 µM); Stability [3]: 93.3%; IC50 (Cytochrome P450 1A2): > 30 µM; Cmax [4]: 500 nM; Activity [5]: Non-Toxic; PPB [6]: 99.3%; Ratio IC50 [7]: 0.811; PPB [8]: 99.48%; Stability [9]: 81.3%; t1/2 [10]: 4.32 h; Stability [11]: 91.1%; Activity (Mus musculus [12]): Active; IC50 (HepG2): 32.6 µM; Stability [13]: 100%; IC50 (Cytochrome P450 2D6): > 30 µM; Activity (Mus musculus [14]): 33.7%; IC50 [15]: > 30 µM; IC50 (Cytochrome P450 3A4): > 30 µM; Activity [16]: Non-Toxic; Ki [17]: 6 µM; Activity [18]: Non-Toxic; Ki (P2Y purinoceptor 14): 0.00344 µM; solubility [19]: 7.1 µg/mL (≈ 14.1 µM)
